{"data": "Results of several laboratories", "effect on": "cell growth or viability", "note": "Lines come from different studies, so protocols differ."}
{"Compound": "COc1nc(NCc2cn(-c3ccc(C(=O)Nc4ccc(C)cc4)cc3)nn2)nc(OC)n1", "cell line": "Caco-2", "assay": "MTT", "setting": "72 h", "IC50 [nM]": 514}
{"Compound": "COc1cc2c3c(n(CCCn4ccnc4)c(=O)c2cc1OC)-c1nc2c(cc1C3=O)OCO2", "cell line": "TC-32", "assay": "MTS", "setting": "72 h", "IC50 [nM]": 127}
{"Compound": "CCOc1nc(-c2cccc(O)c2)cc(-c2cc3ccccc3nc2N2CCOCC2)c1C#N", "cell line": "Caco-2", "assay": "MTT", "setting": "72 h", "IC50 [nM]": 141}
{"Compound": "COc1nc(NCc2cn(-c3ccc(NC(=O)c4ccc(F)cc4)cc3)nn2)nc(OC)n1", "cell line": "Caco-2", "assay": "MTT", "setting": "72 h", "IC50 [nM]": 550}
{"Compound": "C/C(=N\\NC(=O)c1cccc(S(=O)(=O)N2CCN(C)CC2)c1)c1cc(Cl)ccc1O", "cell line": "TC-32", "assay": "resazurin", "IC50 [nM]": 3300}
{"Compound": "COc1nc(NCc2cn(-c3ccc(C(=O)Nc4ccc(Cl)cc4)cc3)nn2)nc(OC)n1", "cell line": "Caco-2", "assay": "MTT", "setting": "72 h", "IC50 [nM]": 543}
{"Compound": "COc1cc2c3c(n(CCCNC(C)C)c(=O)c2cc1OC)-c1nc2c(cc1C3=O)OCO2", "cell line": "TC-32", "assay": "MTS", "setting": "72 h", "IC50 [nM]": 55}
{"Compound": "Nc1n[nH]c2nc(-c3cccc(O)c3)cc(-c3cc4cc(Cl)ccc4nc3N3CCOCC3)c12", "cell line": "Caco-2", "assay": "MTT", "setting": "72 h", "IC50 [nM]": 191}
{"Compound": "CC(C)c1ccccc1[C@@H]1CCCN1C1CC2(CCN(c3ccc(C(=O)NS(=O)(=O)c4ccc(NC[C@H]5CC[C@](C)(O)CC5)c([N+](=O)[O-])c4)c(Oc4cnc5[nH]ccc5c4)c3)CC2)C1", "cell line": "SU-DHL-4", "assay": "ATP luminescence", "setting": "48 h", "IC50 [nM]": 2.7}
{"Compound": "COc1cccc2c1C(=O)c1c(O)c3c(c(O)c1C2=O)C[C@@](O)(C(=O)CO)C[C@@H]3O[C@H]1C[C@H](N)[C@H](O)[C@H](C)O1", "cell line": "Caco-2", "assay": "MTT", "setting": "72 h", "IC50 [nM]": 1010}
{"Compound": "CCCOc1nc(-c2cccc(O)c2)cc(-c2cc3cc(Cl)ccc3nc2N2CCOCC2)c1C#N", "cell line": "Caco-2", "assay": "MTT", "setting": "72 h", "IC50 [nM]": 355}
{"Compound": "COc1nc(NCc2cn(-c3ccc(NC(=O)c4ccc(Cl)cc4)cc3)nn2)nc(OC)n1", "cell line": "Caco-2", "assay": "MTT", "setting": "72 h", "IC50 [nM]": 620}
{"Compound": "C=CC(=O)N1CCN(c2nc(=O)n(-c3c(C)ccnc3C(C)C)c3nc(-c4c(O)cccc4F)c(F)cc23)[C@@H](C)C1", "cell line": "UMUC3", "assay": "ATP luminescence", "IC50 [nM]": 48.8}
{"Compound": "Nc1n[nH]c2nc(-c3cccc(O)c3)cc(-c3cc4ccccc4nc3N3CCOCC3)c12", "cell line": "Caco-2", "assay": "MTT", "setting": "72 h", "IC50 [nM]": 625}
{"Compound": "COc1cccc2c1C(=O)c1c(O)c3c(c(O)c1C2=O)C[C@@](O)(C(=O)CO)C[C@@H]3O[C@H]1C[C@H](N)[C@H](O)[C@H](C)O1", "cell line": "NCI-H1650", "assay": "MTT", "setting": "72 h", "IC50 [nM]": 120}
{"Compound": "C=C(F)C(=O)N1CCN(c2nc(OC[C@@H]3CCCN3C)nc3c2CCN(c2cccc4cccc(Cl)c24)C3)C[C@@H]1CC#N", "cell line": "UMUC3", "assay": "ATP luminescence", "IC50 [nM]": 294}
